The source made the active and inactive calls. The rule behind the calls is not given here.
Assays:
Sus scrofa [1] = assay: (§1) AUC in pig at 6.8 mg/kg, po assessed as sodium (2-(methoxycarbonyl)-5-(phenylsulphonyl)-1H-benzo[d]imidazol-1-yl)methyl phosphate level; assay type: ADME, organism-based, Plasma; set-up: dose 6.8 mg/kg, route oral; conditions: in vivo
Sus scrofa [2] = assay: (§2) Tmax in pig at 6.8 mg/kg, po assessed as sodium (2-(methoxycarbonyl)-5-(phenylsulphonyl)-1H-benzo[d]imidazol-1-yl)methyl phosphate level; assay type: ADME, organism-based; set-up: dose 6.8 mg/kg, route oral; conditions: in vivo
Oesophagostomum dentatum [3] = assay: Anthelmintic activity against Oesophagostomum dentatum infected pig assessed as reduction in fecal egg shedding; assay type: functional
Sus scrofa [4] = assay: Cmax in pig at 6.8 mg/kg, po; conditions: in vivo
[5] = Aqueous solubility at pH 7.4; assay type: physicochemical
Oesophagostomum dentatum [6] = assay: Anthelmintic activity against Oesophagostomum dentatum infected pig assessed as worm burden reduction; assay type: functional
Sus scrofa [7] = assay: as §1; assay type: ADME, organism-based, Plasma; set-up: dose 6.8 mg/kg, route oral; conditions: in vivo; remark: listed apart in the source
[8] = Aqueous stability of the compound; assay type: physicochemical; conditions: buffer
How it was run: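 The compound was dissolved in water at 50 mM and held at pH 5 and at pH 9 for 8 h at room temperature. Remaining intact compound was measured by UV-HPLC.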

Sus scrofa [9] = assay: as §2; assay type: ADME, organism-based; set-up: dose 6.8 mg/kg, route oral; conditions: in vivo; remark: listed apart in the source
Sus scrofa [10] = assay: Cmax in pig at 6.8 mg/kg, po assessed as sodium (2-(methoxycarbonyl)-5-(phenylsulphonyl)-1H-benzo[d]imidazol-1-yl)methyl phosphate; assay type: ADME, organism-based; set-up: dose 6.8 mg/kg, route oral; conditions: in vivo
[11] = AUC in pig at 5.0 mg/kg, po; assay type: ADME, organism-based, Sus scrofa; set-up: dose 5 mg/kg, route oral; conditions: plasma
How it was run: (§3)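 Swine received a single oral dose of 5.0 mg/kg, given as an aqueous solution or suspension. Plasma levels of fenbendazole, fenbendazole sulfoxide and fenbendazole sulfone were measured over time. Cmax, Tmax and AUC were derived for each analyte.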

Sus scrofa [12] = assay: Tmax in pig at 5.0 mg/kg, po assessed as fenbendazole sulfoxide level; assay type: ADME, organism-based; set-up: dose 5 mg/kg, route oral; conditions: in vivo; how it was run: as §3
Sus scrofa [13] = assay: AUC in pig at 5.0 mg/kg, po assessed as fenbendazole sulfone level; assay type: ADME, organism-based, Plasma; set-up: dose 5 mg/kg, route oral; conditions: in vivo; how it was run: as §3
Sus scrofa [14] = assay: Cmax in pig at 5.0 mg/kg, po assessed as fenbendazole sulfone level; assay type: ADME, organism-based; set-up: dose 5 mg/kg, route oral; conditions: in vivo; how it was run: as §3
[15] = Tmax in pig at 5.0 mg/kg, po; assay type: ADME, organism-based, Sus scrofa; set-up: dose 5 mg/kg, route oral; conditions: in vivo; how it was run: as §3
[16] = Cmax in pig at 5.0 mg/kg, po; assay type: ADME, organism-based, Sus scrofa; set-up: dose 5 mg/kg, route oral; conditions: in vivo; how it was run: as §3
Sus scrofa [17] = assay: Tmax in pig at 5.0 mg/kg, po assessed as fenbendazole sulfone level; assay type: ADME, organism-based; set-up: dose 5 mg/kg, route oral; conditions: in vivo; how it was run: as §3
Sus scrofa [18] = assay: Cmax in pig at 5.0 mg/kg, po assessed as fenbendazole sulfoxide level; assay type: ADME, organism-based; set-up: dose 5 mg/kg, route oral; conditions: in vivo; how it was run: as §3
Sus scrofa [19] = assay: AUC in pig at 5.0 mg/kg, po assessed as fenbendazole sulfoxide level; assay type: ADME, organism-based, Plasma; set-up: dose 5 mg/kg, route oral; conditions: in vivo; how it was run: as §3

COC(=O)Nc1nc2cc(Sc3ccccc3)ccc2n1COP(=O)([O-])O.[Na+]
AUC (Sus scrofa [1]): 31150 ng·h/mL | Tmax (Sus scrofa [2]): 36 h | Activity (Oesophagostomum dentatum [3]): Active | Cmax (Sus scrofa [4]): 1410 ng/mL | solubility [5]: 130 mM | Activity (Oesophagostomum dentatum [6]): Active | AUC (Sus scrofa [7]): 58770 ng·h/mL | Stability [8]: > 8 h | Tmax (Sus scrofa [9]): 15 h | Cmax (Sus scrofa [10]): 780 ng/mL

COC(=O)Nc1nc2cc(C(=O)c3ccc(F)cc3)ccc2n1COP(=O)([O-])O.[Na+]
solubility [5]: > 50 mM | Stability [8]: > 8 h

COC(=O)Nc1nc2cc(C(=O)c3ccccc3)ccc2n1COP(=O)([O-])O.[Na+]
solubility [5]: > 50 mM | Stability [8]: > 8 h

COC(=O)Nc1nc2cc(Sc3ccccc3)ccc2[nH]1
Activity (Oesophagostomum dentatum [3]): Active | Activity (Oesophagostomum dentatum [6]): Active

CCCCc1ccc2c(c1)nc(NC(=O)OC)n2COP(=O)([O-])O.[Na+]
solubility [5]: > 50 mM | Stability [8]: > 8 h

CCCSc1ccc2c(c1)nc(NC(=O)OC)n2COP(=O)([O-])O.[Na+]
solubility [5]: > 50 mM | Stability [8]: > 8 h

COC(=O)Nc1nc2ccc(Sc3ccccc3)cc2[nH]1 [FENBENDAZOLE]
AUC [11]: 310 ng·h/mL | Tmax (Sus scrofa [12]): 17 h | AUC (Sus scrofa [13]): 12730 ng·h/mL | Cmax (Sus scrofa [14]): 380 ng/mL | Tmax [15]: 5.4 h | Cmax [16]: 50 ng/mL | Tmax (Sus scrofa [17]): 34 h | Cmax (Sus scrofa [18]): 1090 ng/mL | AUC (Sus scrofa [19]): 35000 ng·h/mL

COC(=O)Nc1nc2cc([S+]([O-])c3ccccc3)ccc2n1COP(=O)([O-])O.[Na+] (stereo unspecified)
solubility [5]: > 50 mM | Stability [8]: > 8 h

Source: ChEMBL document CHEMBL1143169, “Highly water-soluble prodrugs of anthelmintic benzimidazole carbamates: synthesis, pharmacodynamics, and pharmacokinetics” (J Med Chem, 2008)
